Experimental data reported in ChEMBL document CHEMBL1125593, “Synthesis and biological evaluation of substituted benzenesulfonamides as novel potent membrane-bound phospholipase A2 inhibitors” (1991).

Key:
[1] = test system: membrane-bound phospholipase A2 (Oryctolagus cuniculus); assay: Tested in vitro for inhibition of phospholipase A2 (PLA2) in rabbit heart membranes.
[2] = test system: membrane-bound phospholipase A2 (Oryctolagus cuniculus); assay: Compound was tested for the percent inhibition of phospholipase A2 (PLA2) in rabbit heart membranes at a concentration of 100 uM.
Rattus norvegicus [3] = assay: Compound was tested for the % inhibition rate of infarct size (myoglobin depleted area) on iv administration 15 min prior to the ligation at a dose of 0.3 mg/kg.; format: functional
Rattus norvegicus [4] = assay: Compound was tested for the % inhibition rate of infarct size (myoglobin depleted area) on iv administration 15 min prior to the ligation at a dose of 1.0 mg/kg.; format: functional
Rattus norvegicus [5] = assay: Compound was tested for the % inhibition rate of infarct size (myoglobin depleted area) on iv administration 15 min prior to the ligation at a dose of 0.1 mg/kg.; format: functional
Rattus norvegicus [6] = assay: Compound was tested for the % inhibition rate of infarct size (myoglobin depleted area) on iv administration 15 min prior to the ligation at a dose of 1 mg/kg.; format: functional
Rattus norvegicus [7] = assay: Compound was tested for the % inhibition rate of infarct size (myoglobin depleted area) on iv administration 15 min prior to the ligation at a dose of 10 mg/kg.; format: functional
Rattus norvegicus [8] = assay: Compound was tested for the % inhibition rate of infarct size (myoglobin depleted area) on sc administration 15 min prior to the ligation at a dose of 75.0 mg/kg.; format: functional; settings: route subcutaneous
Outline: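 Sprague-Dawley rats (180–260 g) were anesthetized with diethyl ether and the left main coronary artery was ligated 1–2 mm from its origin for 3 h. Compound was given sc 15 min before ligation, and rats dying within 3 h were excluded. Infarct size was scored as the myoglobin-depleted area by immunohistochemistry and image analysis, with inhibition taken versus untreated animals, mean ± SEM.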

IC30 [1] [nM] | SMILES | further results
210 | CN(C(=O)/C=C/c1ccc(S(C)(=O)=O)cc1)c1ccc(S(=O)(=O)NCCc2ccccn2)cc1 | –
63 | CN(C(=O)/C=C/c1ccc(S(C)(=O)=O)cc1)c1ccc(S(=O)(=O)N2CCN(CCc3ccccc3)CC2)cc1 | –
25 | CN(C(=O)/C=C/c1ccc(S(C)(=O)=O)cc1)c1ccc(S(=O)(=O)N2CCCN(CCc3ccccc3)CC2)cc1 | –
44000 | CNS(=O)(=O)c1ccc(N(C)C(=O)/C=C/c2ccc(O)c(O)c2)cc1 | –
13300 | CN(C(=O)/C=C/c1ccc(O)c(O)c1)c1ccc(S(N)(=O)=O)cc1 | –
– | COC(=O)c1sccc1NC(=O)/C=C/c1ccc(O)c(O)c1 | inhibition [2]: 31.6%
– | COc1ccc(CCN(C)CCCC(C#N)(c2ccc(OC)c(OC)c2)C(C)C)cc1OC (stereo not drawn) | Inhibition rate (Rattus norvegicus [3]): 0.1%; Inhibition rate (Rattus norvegicus [4]): 19.2%; Inhibition rate (Rattus norvegicus [5]): 0.7%
6100 | CN(C(=O)/C=C/c1ccc(O)c(O)c1)c1ccc(S(=O)(=O)NC2CCc3ccccc32)cc1 (stereo not drawn) | –
1240 | CN(C(=O)/C=C/c1ccc(O)cc1)c1ccc(S(=O)(=O)NC2CCCCCC2)cc1 | –
5430 | CN(C(=O)/C=C/c1ccc(O)c(O)c1)c1ccc(S(=O)(=O)NC2CCCC2)cc1 | –
49 | CN(C(=O)/C=C/c1ccc(S(C)(=O)=O)cc1)c1ccc(S(=O)(=O)NC2CCCCN(Cc3ccccn3)C2)cc1 (stereo not drawn) | –
260 | CN(C(=O)/C=C/c1ccc(S(C)(=O)=O)cc1)c1ccc(S(=O)(=O)NCc2ccccn2)cc1 | –
9 | CN(C(=O)/C=C/c1ccc(S(C)(=O)=O)cc1)c1ccc(S(=O)(=O)NC2CCN(CCc3ccccc3)CC2)cc1 | Inhibition rate (Rattus norvegicus [3]): 18.7%; Inhibition rate (Rattus norvegicus [4]): 22.5%; Inhibition rate (Rattus norvegicus [5]): 7%
25 | CN(C(=O)/C=C/c1ccc(S(C)(=O)=O)cc1)c1ccc(S(=O)(=O)NC2CCCCN(Cc3ccccc3)C2)cc1 (stereo not drawn) | –
5330 | CN(C(=O)/C=C/c1ccc(O)c(F)c1)c1ccc(S(=O)(=O)NC2CCCCCC2)cc1 | –
190 | CN(C(=O)/C=C/c1ccc([N+](=O)[O-])cc1)c1ccc(S(=O)(=O)NC2CCCCCC2)cc1 | –
220 | CN(C(=O)/C=C/c1ccc(S(C)(=O)=O)cc1)c1ccc(S(=O)(=O)N2CCN(Cc3ccccc3)CC2)cc1 | –

IC30 [1] [nM] | SMILES | further results
5070 | CN(C(=O)/C=C/c1ccc(O)c(O)c1)c1ccc(S(=O)(=O)NC2CCc3ccccc3C2)cc1 (stereo not drawn) | –
16 | CN(C(=O)/C=C/c1ccc(S(C)(=O)=O)cc1)c1ccc(S(=O)(=O)NC2CCCCCC2)cc1 | –
1450 | CN(C(=O)/C=C/c1ccc(O)c(O)c1)c1ccc(S(=O)(=O)NC2CCCCC2)cc1 | –
66 | Cc1cccc(CCNS(=O)(=O)c2ccc(N(C)C(=O)/C=C/c3ccc(S(C)(=O)=O)cc3)cc2)n1 | Inhibition rate (Rattus norvegicus [6]): 5.6%; Inhibition rate (Rattus norvegicus [7]): 21.9%
1000 | CN1CCC(NS(=O)(=O)c2ccc(N(C)C(=O)/C=C/c3ccc(S(C)(=O)=O)cc3)cc2)CC1 | –
25000 | NS(=O)(=O)c1ccc(NC(=O)/C=C/c2ccc(O)c(O)c2)cc1 | –
1750 | CN(C(=O)/C=C/c1ccc(O)c(O)c1)c1ccc(S(=O)(=O)NC2CCCCCC2)cc1 | –
51 | CC(C)CN1CCC(NS(=O)(=O)c2ccc(N(C)C(=O)/C=C/c3ccc(S(C)(=O)=O)cc3)cc2)CC1 | –
30000 | CC(C)NS(=O)(=O)c1ccc(N(C)C(=O)/C=C/c2ccc(O)c(O)c2)cc1 | –
65 | Cc1cccc(CCN(C)S(=O)(=O)c2ccc(N(C)C(=O)/C=C/c3ccc(S(C)(=O)=O)cc3)cc2)n1 | –
4640 | CN(C(=O)/C=C/c1ccc(O)c(O)c1)c1ccc(S(=O)(=O)NC2Cc3ccccc3C2)cc1 | –
28 | CN(C(=O)/C=C/c1ccc(S(C)(=O)=O)cc1)c1ccc(S(=O)(=O)NC2CCN(Cc3ccccc3)CC2)cc1 | Inhibition rate (Rattus norvegicus [3]): 20.9%; Inhibition rate (Rattus norvegicus [4]): 22.1%; Inhibition rate (Rattus norvegicus [5]): 1.6%
64 | CN(C(=O)/C=C/c1ccc(S(C)(=O)=O)cc1)c1ccc(S(=O)(=O)N2CCCN(Cc3ccccc3)CC2)cc1 | –
450 | CN(C(=O)/C=C/c1ccc(-n2ccnc2)cc1)c1ccc(S(=O)(=O)NC2CCCCCC2)cc1 | –
– | CCN(CC)CCCC(C)Nc1c2ccc(Cl)cc2nc2ccc(OC)cc12 (stereo not drawn) [QUINACRINE] | Inhibition rate (Rattus norvegicus [8]): 37.4%
200 | CN(C(=O)/C=C/c1ccc(C#N)cc1)c1ccc(S(=O)(=O)NC2CCCCCC2)cc1 | –
